Screening data deposited in PubChem by several laboratories.
ABCB1 block: human ABCB1 inhibition, ABCG2 as counter-screen; inhibition, % at 6.6 µM; actives 0.067% (n = 190,000); AID 1326; CCRF-Adr cells, JC-1 efflux, flow cytometry; P08183; in the data active = inhibition above about 40%;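 note: higher value means more JC-1 retained so stronger ABCB1 efflux block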
WT yeast gro inh: growth inhibition of WT yeast, mitochondrial fusion screen; actives 2.1% (n = 190,000); AID 1362; mitochondrial fusion phenotypic screen, WT strain; inhibition, % at 10 µM; in the data active = inhibition above about 58%; tested in S. cerevisiae
MEKK2 WT-MEK5: raises or lowers MEK5 binding to wildtype human MEKK2 PB1 domain. Q9Y2U5. bead flow cytometry, Alexa488-MEK5 binding to MEKK2 WT; actives lie on both sides. binding response (% of control), % at 10 µM. actives 1.1% (n = 290,000). AID 1531; in the data active = binding response below about 67% or above about 130%
MEKK2 mut-MEK5: signal of MEK5 binding to mutant human MEKK2 PB1 domain; bead flow cytometry, Alexa488-MEK5 binding to MEKK2 mutant; percent response, % at 10 µM; actives 0.35% (n = 290,000); AID 1530; in the data active = percent response above about 24%, passing the limit was not always enough
MEKK3 PB1 HTS: MEKK3-MEK5 PB1 interaction, increase or decrease | bead-based flow cytometry, Alexa488-MEK5 binding to MEKK3; actives lie on both sides; 0 = blocked by unlabeled MEK5, 100 = vehicle | binding response (% of control), % at 10 µM | actives 1.4% (n = 290,000) | AID 1529;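 active = binding response more than 3 SD above or below the average of its plate-row segment, actives on both sides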;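 note: Alexa488 bead fluorescence after subtracting the streptavidin-only scavenger bead signal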
ABCG2 block: inhibitors of human ABCG2 transporter, ABCB1 counter-screen | Q9UNQ0 | IgMXP3 cells, JC-1 efflux, flow cytometry | inhibition, % at 6.6 µM | actives 0.1% (n = 190,000) | AID 1325;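 active = inhibition above 80%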
Target sequence (Q9UNQ0 whole entry, looked up): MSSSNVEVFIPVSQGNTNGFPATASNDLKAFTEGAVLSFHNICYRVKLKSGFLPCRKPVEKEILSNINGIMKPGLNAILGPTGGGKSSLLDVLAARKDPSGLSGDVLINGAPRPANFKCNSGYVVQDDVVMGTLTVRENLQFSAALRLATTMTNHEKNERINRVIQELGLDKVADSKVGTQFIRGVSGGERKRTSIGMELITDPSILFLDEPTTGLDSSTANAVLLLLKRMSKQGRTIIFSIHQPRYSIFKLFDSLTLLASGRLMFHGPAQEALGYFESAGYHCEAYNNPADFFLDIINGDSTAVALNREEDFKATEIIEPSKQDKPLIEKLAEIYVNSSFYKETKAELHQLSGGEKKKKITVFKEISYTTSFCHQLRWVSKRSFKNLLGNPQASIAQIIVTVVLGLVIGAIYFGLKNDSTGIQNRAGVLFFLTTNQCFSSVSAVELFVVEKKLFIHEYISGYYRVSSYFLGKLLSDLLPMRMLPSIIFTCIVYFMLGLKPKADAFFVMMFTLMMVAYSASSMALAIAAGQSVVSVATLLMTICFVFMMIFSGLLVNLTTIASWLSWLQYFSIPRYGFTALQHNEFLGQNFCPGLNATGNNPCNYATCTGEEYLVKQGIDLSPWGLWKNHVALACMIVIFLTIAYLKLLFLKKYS
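Test system: IgMXP3 (ABCG2) plus far-red-tagged CCRF-Adr (ABCB1) cells / Amount: 3 million cells/mL in well / Reagent: JC-1 transporter substrate / Timing: 10 min compound exposure, 25 °C / Signal: flow cytometry, 530 nm JC-1 signal / Read-out: percent efflux inhibition, scaled nicardipine 100% to DMSO 0% / Benchmarks: nicardipine as high control, DMSO as low control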
MEKK2wt confirm: raises or lowers MEK5 binding to wildtype human MEKK2, retest; shares compounds with MEKK3 PB1 HTS; binding response (% of control), % at 10 µM; actives 2.4% (n = 5,900); bead flow cytometry, Alexa488-MEK5 binding to MEKK2 WT; actives lie on both sides; in the data active = binding response below about 16% or above about 210%; inactive = in between
MEKK2mut confirm: signal of MEK5 binding to mutant human MEKK2, retest; actives 2% (n = 5,900); percent response, % at 10 µM; shares compounds with MEKK3 PB1 HTS; AID 1893; bead flow cytometry, Alexa488-MEK5 binding to MEKK2 mutant; in the data active = percent response mostly above about 71%, no sharp cut-off; inactive = mostly below about 38%;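 note: higher means compound restores mutant binding toward wildtype level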
MEKK3-MEK5 inh: confirmation of inhibitors of MEK5 binding to human MEKK3; shares compounds with MEKK3 PB1 HTS; actives 1.8% (n = 5,900); binding response (% of control), % at 10 µM; bead flow cytometry, Alexa488-MEK5 binding to MEKK3; hits give low values;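 active = binding response below 72% of control, or above a set upper limit, though filed actives all read lower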;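 note: lower values mean stronger disruption of MEK5 binding to MEKK3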
Hits are given with their value; . = inactive; / = no result given; [ ] = remark or other dose. Hits are enriched below; roughly 3.5% of the tested compounds scored in any of these assays.

SMILES | ABCB1 block | WT yeast gro inh | MEKK2 WT-MEK5 | MEKK2 mut-MEK5 | MEKK3 PB1 HTS | ABCG2 block | MEKK2wt confirm | MEKK2mut confirm | MEKK3-MEK5 inh
Cc1ccc(NS(=O)(=O)c2ccc(C(=O)OCC(=O)NCC3CCCO3)cc2)cc1 (stereo not drawn) | . | . | . | . | . | . | / | / | /
Fc1ccc(-c2nnc3ccc(N4CCCC4)nn23)cc1 | . | . | . | . | . | . | / | / | /
CCCN(CCC)CCNC(=O)c1cc2c(-c3ccccc3F)nn(C)c2s1 | / | / | . | . | . | / | / | / | /
CC(C)OP(=O)(c1ccc(N(C)C)cc1)C(O)c1cccnc1 (stereo not drawn) | / | / | . | . | . | / | / | / | /
COc1ccc(/C=N/Nc2ncnc3sc(C)c(C)c23)cc1 | . | . | . | . | 133.0 | . | . | . | .
COc1ccc(-c2nn(-c3ccccc3)cc2/C=C/C(=O)OCC(=O)Nc2cccc(C#N)c2)cc1 | . | . | . | . | 130 | . | . | . | .
Cc1ccccc1N1CCN(CCCN2C(=O)CC(=C(c3ccccc3)c3ccccc3)C2=O)CC1 | . | . | . | . | . | . | / | / | /
COc1ccccc1NC(=O)N1CCOCC1 | / | / | . | . | . | / | / | / | /
CC1=CC(C)(C)N2C(=O)C3(N=C(N)NC(Nc4ccccc4)=N3)c3cc(C)cc1c32 (stereo not drawn) | . | . | 154.0 | 33.0 | . | . | . | . | .
CN1CCN(c2nc(Nc3ccc(F)cc3)nc(Nc3ccc(F)cc3)n2)CC1 | / | / | 145.0 | 33.0 | . | / | . | . | .
CCn1c(O)c(N=NC(=O)CNc2cccc(C)c2)c2ccccc21 | . | . | . | . | 148.0 | . | . | . | .
COc1ccc(CNC(=O)C2CCN(S(=O)(=O)c3ccc4c(c3)CC(C)N4C(C)=O)CC2)cc1 (stereo not drawn) | / | / | . | . | . | / | / | / | /
Cc1cc(C)cc(-c2nnc(SCC(=O)c3ccc4c(c3)OCCO4)o2)c1 | . | . | . | . | . | . | / | / | /
COc1cc(NC(=O)C2CCCO2)c(OC)cc1Cl (stereo not drawn) | . | . | . | . | 82.0[inhibitor] | . | . | . | .
Cc1ccc(NC(=O)NCC2CCN(Cc3cccc(Cl)c3)CC2)cc1Cl | . | 81.7 | 182.0 | . | . | . | . | . | .
O=S(=O)(c1ccc(Cl)cc1)N1CCN(S(=O)(=O)N2CCCCCC2)CC1 | . | . | . | . | . | . | / | / | /
CCOc1ccc(Nc2nnc(Cc3ccc(OC)cc3)c(=O)[nH]2)cc1 | . | . | . | . | . | . | / | / | /
O=C(CSc1ccc(-c2ccco2)nn1)c1ccc(F)cc1 | . | . | . | . | 128 | . | . | . | .
Cc1csc(N2CCN(c3cc4c(cc3Cl)nc(-c3ccncc3)n4CCCN3CCCC3)CC2)n1 | / | / | 147 | . | . | / | . | . | .
CCN(CC)CCOC(=O)c1ccc(NC(=O)c2cn(-c3ccccc3)nc2-c2cccs2)cc1 | . | 90 | 153 | . | . | . | 250 | 92 | .
Cc1c(C)c2c(OCC(=O)N3CCC(C(N)=O)CC3)cc3c(c2oc1=O)CCC(C)(C)O3 | / | / | . | . | . | / | / | / | /
COc1ccc(NC(=O)CN2CCN(CC(=O)Nc3ccc(F)cc3F)CC2)cc1 | / | / | . | . | . | / | / | / | /
COC(=O)c1cc(OC)c(OC)cc1NC(=O)CN1CCCCC1 | . | . | -4.0[inhibitor] | . | -1.0[inhibitor] | . | . | . | .
O=C(O)c1ccc(Nc2ncc([N+](=O)[O-])cc2[N+](=O)[O-])cc1 | . | . | . | . | . | . | / | / | /
COc1ccc(C(=O)NCC(=O)OCC(=O)Nc2ccc(C)c(S(=O)(=O)N(C)C)c2)cc1OC | / | / | . | . | . | / | / | / | /
SMILES | ABCB1 block | WT yeast gro inh | MEKK2 WT-MEK5 | MEKK2 mut-MEK5 | MEKK3 PB1 HTS | ABCG2 block | MEKK2wt confirm | MEKK2mut confirm | MEKK3-MEK5 inh
Cc1ccc(-n2c([S-])c(C(=O)Nc3ccc(OC(F)F)cc3)[n+]3ccc(C(=O)NCCO)cc23)cc1C | . | . | 63.0[inhibitor] | . | . | . | . | . | .
Cc1ccc(C)c(NC(=O)CN(C)S(=O)(=O)c2cccc3cccnc23)c1 | / | / | . | . | . | / | / | / | /
Cc1cccc(C(=O)N(Cc2nc3ccccc3c(=O)[nH]2)C2CCCCC2)c1 | . | . | . | . | 74[inhibitor] | . | . | . | .
CCOc1ccc(NC(=S)N2CCCC2)cc1 | / | / | . | . | . | / | / | / | /
Cc1cccc(NC(=O)CSc2ccc(-c3ccco3)nn2)c1 | . | . | . | . | 129 | . | . | . | .
Cc1nc(-c2nc(-c3c(C(=O)NN)noc3C)cs2)cs1 | . | . | . | . | 147.0 | . | . | . | .
Cc1onc(-c2ccccc2)c1C(=O)NCc1ccc2c(c1)OCO2 | . | . | -6.0[inhibitor] | . | . | . | . | . | .
Cc1ccc(NC(=S)N(CCN(C)C)C(C)c2ccco2)cc1Cl (stereo not drawn) | / | / | . | . | . | / | / | / | /
COc1ccc(/C=N\NC(=O)c2ccccc2OC)cc1COc1ccccc1C | / | / | . | . | . | / | / | / | /
CN1CC(=O)Nc2ccc([N+](=O)[O-])cc2C1=O | / | / | . | . | . | / | / | / | /
COc1ccccc1C1CC(c2ccc(F)cc2)Nc2ncnn21 (stereo not drawn) | . | . | . | . | . | . | / | / | /
Cn1c(N/N=C\c2cccc(O)c2)cc(=O)n(C)c1=O | . | . | . | . | 146 | . | . | . | .
COc1ccc(NC(=O)CC2C(=O)N(c3ccc(Cl)cc3)C(=S)N2CCc2ccccn2)cc1 (stereo not drawn) | . | . | . | . | 130.0 | . | . | . | .
Cc1cc(Br)ccc1OCC(=O)NNC(=O)C(=O)Nc1ccccc1 | . | . | . | . | . | . | / | / | /
CCC1=NN(S(=O)(=O)c2ccc(C)cc2)C(O)(C(F)(F)F)C1 (stereo not drawn) | . | . | . | . | 128.0 | . | . | . | .
COc1cc(CNn2c(C)n[nH]c2=S)cc(Br)c1OCc1ccc(F)cc1 | . | . | . | . | . | . | / | / | /
CCOC(=O)C1CCN(S(=O)(=O)c2cn(C)c(C)n2)CC1 | / | / | . | . | . | / | / | / | /
Cc1csc(SCC(=O)Nc2sccc2C(N)=O)n1 | . | . | 1.0[inhibitor] | . | 2.0[inhibitor] | . | . | . | .
Cc1ccc(NC(=S)NCC2CCCO2)cc1 (stereo not drawn) | . | . | . | . | . | . | / | / | /
COc1cc(/C=N/NC(=O)CCc2c(C)n[nH]c2C)ccc1O | . | . | . | . | 123.0 | . | . | . | .
CCOC(=O)c1c(C)[nH]c(C(=O)OCC(=O)Nc2cc(C)ccc2OC)c1C | . | . | / | / | / | . | / | / | /
